Data from ChEMBL document CHEMBL4351018, “Novel phenanthridin-6(5H)-one derivatives as potent and selective BET bromodomain inhibitors: Rational design, synthesis and biological evaluation” (Eur J Med Chem, 2019).

How the values were obtained:
[1] = Apparent clearance in Sprague-Dawley rat at 10 mg/kg, po measured for 0.083 to 24 hrs by LC-MS/MS analysis; format: ADME, organism-based; settings: in vivo, read-out: CL(app) (converted)
Peregrin (Homo sapiens) = target: T1, Peregrin (Homo sapiens) (UniProt P55201); experiment: Binding affinity to BRPF1B (unknown origin) at 20 uM by Alpha screen assay relative to control
T1 sequence (whole entry): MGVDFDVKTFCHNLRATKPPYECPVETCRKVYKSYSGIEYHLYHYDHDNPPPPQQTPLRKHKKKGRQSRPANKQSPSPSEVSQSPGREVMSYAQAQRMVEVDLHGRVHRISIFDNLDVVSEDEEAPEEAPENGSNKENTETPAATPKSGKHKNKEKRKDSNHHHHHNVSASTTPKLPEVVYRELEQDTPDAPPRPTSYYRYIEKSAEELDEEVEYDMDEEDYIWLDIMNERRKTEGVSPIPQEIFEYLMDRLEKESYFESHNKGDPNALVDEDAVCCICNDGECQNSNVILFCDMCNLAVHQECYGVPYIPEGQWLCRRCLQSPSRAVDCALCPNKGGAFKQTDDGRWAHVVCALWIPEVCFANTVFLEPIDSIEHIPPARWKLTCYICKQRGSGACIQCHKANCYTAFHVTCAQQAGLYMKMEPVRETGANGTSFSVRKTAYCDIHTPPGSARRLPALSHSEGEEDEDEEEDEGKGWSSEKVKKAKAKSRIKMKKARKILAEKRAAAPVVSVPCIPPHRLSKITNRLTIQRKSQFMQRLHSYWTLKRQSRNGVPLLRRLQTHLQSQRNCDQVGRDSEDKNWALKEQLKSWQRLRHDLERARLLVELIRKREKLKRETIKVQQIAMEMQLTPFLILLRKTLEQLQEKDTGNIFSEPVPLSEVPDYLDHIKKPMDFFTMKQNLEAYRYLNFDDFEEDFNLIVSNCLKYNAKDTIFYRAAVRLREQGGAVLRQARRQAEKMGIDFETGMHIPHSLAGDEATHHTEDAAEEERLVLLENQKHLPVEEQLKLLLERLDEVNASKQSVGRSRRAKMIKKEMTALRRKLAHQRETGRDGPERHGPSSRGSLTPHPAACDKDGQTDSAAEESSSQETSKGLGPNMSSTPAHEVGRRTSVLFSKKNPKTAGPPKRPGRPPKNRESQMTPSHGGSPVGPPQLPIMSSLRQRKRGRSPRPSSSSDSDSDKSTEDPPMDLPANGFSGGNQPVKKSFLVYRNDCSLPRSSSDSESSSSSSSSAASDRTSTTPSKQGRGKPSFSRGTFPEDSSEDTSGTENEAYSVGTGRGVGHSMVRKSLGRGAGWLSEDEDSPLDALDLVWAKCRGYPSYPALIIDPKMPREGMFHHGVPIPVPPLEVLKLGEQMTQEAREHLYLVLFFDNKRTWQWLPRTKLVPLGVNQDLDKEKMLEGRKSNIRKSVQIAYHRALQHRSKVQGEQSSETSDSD

[2] = Oral bioavailability in Sprague-Dawley rat at 10 mg/kg measured for 0.083 to 24 hrs by LC-MS/MS analysis; format: ADME, organism-based; settings: in vivo
A549 [3] = experiment: Induction of cell cycle arrest in human A549 cells assessed as accumulation at […] phase at 3.0 uM incubated for 48 hrs by BrdU/PI staining based flow cytometric analysis; format: functional
Method in brief: (§1)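 Subconfluent A549 cells exposed 48 h to 0.3–5.0 μM with DMSO vehicle control. Pulse-labelled with 10 μM BrdU for 30 min at 37 °C before harvest. Fixed in 70% ethanol, denatured in 2 M HCl, neutralised, then stained with fluorescein anti-BrdU antibody and propidium iodide. Analysed by flow cytometry with 488 nm excitation.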

A549 [4] = experiment: Induction of cell cycle arrest in human A549 cells assessed as accumulation at […] phase at 0.3 uM incubated for 48 hrs by BrdU/PI staining based flow cytometric analysis; format: functional; method in brief: as §1
[5] = Apparent clearance in Sprague-Dawley rat at 2.5 mg/kg, iv measured for 0.083 to 24 hrs by LC-MS/MS analysis; format: ADME, organism-based; settings: in vivo, read-out: CL(app) (converted)
[6] = AUC (0 to infinity) in Sprague-Dawley rat at 10 mg/kg, po measured for 0.083 to 24 hrs by LC-MS/MS analysis; format: ADME, organism-based; design: dose 10 mg/kg, route oral, time infinity; settings: in vivo
A549 [7] = experiment: Inhibition of BET in human A549 cells assessed as downregulation of c-Myc protein expression level incubated for 48 hrs by western blot analysis; format: cell-based
Method in brief: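 A549 cells seeded at 400000 per well, grown overnight in 10% FBS medium, then given serially diluted compound for 48 h. c-Myc in lysates detected with a mouse monoclonal antibody; GAPDH used as loading control.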

PANC-1 = experiment: Antiproliferative activity against human PANC1 cells incubated for 48 hrs by MTT assay; format: functional, cell-based; settings: PANC-1, 48 h
Method in brief: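 Cells kept in DMEM or RPMI 1640 with 10% FBS at 37 °C, 5% CO2. MTT added for 4 h at 37 °C, formazan dissolved in DMSO, OD read at 570 nm. Survival % taken relative to blank and control wells. Triplicate runs; IC50 from curve fit.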

A549 [8] = experiment: Induction of cell cycle arrest in human A549 cells assessed as accumulation at […] phase at 1.0 uM incubated for 48 hrs by BrdU/PI staining based flow cytometric analysis; format: functional; method in brief: as §1
[9] = target: Bromodomain-containing protein 3 (Homo sapiens) (UniProt Q15059); experiment: Binding affinity to BRD3 bromodomain 1 (unknown origin) at 20 uM by Alpha screen assay relative to control
Chain of Bromodomain-containing protein 3 (Homo sapiens) (Q15059 2-726 limits assumed): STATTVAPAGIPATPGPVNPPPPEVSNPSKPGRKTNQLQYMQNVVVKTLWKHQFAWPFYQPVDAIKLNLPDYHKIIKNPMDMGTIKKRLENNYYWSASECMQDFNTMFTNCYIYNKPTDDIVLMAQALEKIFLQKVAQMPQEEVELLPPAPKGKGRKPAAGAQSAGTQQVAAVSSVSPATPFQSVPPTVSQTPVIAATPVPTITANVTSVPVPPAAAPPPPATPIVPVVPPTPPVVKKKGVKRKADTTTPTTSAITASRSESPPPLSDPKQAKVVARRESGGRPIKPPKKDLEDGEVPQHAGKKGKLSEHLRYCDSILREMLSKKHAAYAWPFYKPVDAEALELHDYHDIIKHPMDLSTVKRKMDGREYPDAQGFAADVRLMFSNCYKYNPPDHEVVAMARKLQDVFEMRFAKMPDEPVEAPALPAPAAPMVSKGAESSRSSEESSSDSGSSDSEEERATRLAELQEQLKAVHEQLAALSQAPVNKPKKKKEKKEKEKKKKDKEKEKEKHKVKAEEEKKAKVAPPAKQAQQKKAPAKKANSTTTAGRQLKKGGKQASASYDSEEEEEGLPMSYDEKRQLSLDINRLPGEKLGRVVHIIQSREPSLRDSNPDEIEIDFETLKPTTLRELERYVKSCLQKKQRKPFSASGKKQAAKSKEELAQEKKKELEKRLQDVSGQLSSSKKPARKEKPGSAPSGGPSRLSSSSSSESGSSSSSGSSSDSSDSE

[10] = target: Bromodomain-containing protein 4 (Homo sapiens, UniProt O60885); experiment: Inhibition of recombinant human His-tagged BRD4 bromodomain 1/2 (2 to 1362 residues) expressed in […] insect cells using biotinylated H4(1 to 21)K5/8/12/16Ac peptide as substrate preincubated for 30 mins followed by substrate addition and measured after 30 mins by Alpha screen assay
A549 [11] = experiment: Induction of apoptosis in human A549 cells assessed as early apoptotic cells at 5.0 uM incubated for 48 hrs by annexin V-FITC/PI double staining based flow cytometric analysis (reference value: 1.76%); format: functional
A549 [12] = experiment: Induction of apoptosis in human A549 cells assessed as late apoptotic cells at 3.0 uM incubated for 48 hrs by annexin V-FITC/PI double staining based flow cytometric analysis (reference value: 0.039%); format: functional
[13] = target: Bromodomain-containing protein 3 (Homo sapiens) (UniProt Q15059); experiment: Binding affinity to BRD3 bromodomain 2 (unknown origin) at 20 uM by Alpha screen assay relative to control
[14] = Half life in Sprague-Dawley rat at 2.5 mg/kg, iv measured for 0.083 to 24 hrs by LC-MS/MS analysis; format: ADME, organism-based; settings: in vivo
[15] = AUC (0 to infinity) in Sprague-Dawley rat at 2.5 mg/kg, iv measured for 0.083 to 24 hrs by LC-MS/MS/MS analysis; format: ADME, organism-based; design: dose 2.5 mg/kg, time infinity, route intravenous; settings: in vivo
A549 [16] = experiment: Induction of apoptosis in human A549 cells assessed as late apoptotic cells at 5.0 uM incubated for 48 hrs by annexin V-FITC/PI double staining based flow cytometric analysis (reference value: 0.039%); format: functional

CL/F [1]: 303 mL/min/kg
Activity (Peregrin (Homo sapiens)): > 30%
bioavailability [2]: 36.6%
clearance [5]: 85.8 mL/min/kg
AUC(0-inf) [6]: 670 ng·h/mL
IC50 (PANC-1): 6.7 µM
Activity [9]: > 70%
IC50 [10]: 0.24 µM
Activity [13]: > 70%
half-life [14]: 10.4 h
AUC(0-inf) [15]: 505 ng·h/mL
SMILES: COc1ccc(Cl)cc1S(=O)(=O)Nc1ccc2[nH]c(=O)c3ccccc3c2c1
Activity (A549 [3]): 76.42%
Activity (A549 [4]): 60.84%
inhibition (A549 [7]): Dose-dependent effect
Activity (A549 [8]): 70.3%
Activity (A549 [11]): 72%
Activity (A549 [12]): 7.11%
Activity (A549 [16]): 8.25%
